aSyn 5UTR inh = MLPCN primary screen, SNCA 5' untranslated region | alpha-synuclein 5'UTR reporter, inhibitor activity | inhibition, % (tested at 7.5 µM) | hit rate 0.82% among 300,000; in the data active = inhibition above about 60%;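 also: H4 neuroglioblastoma cells stably carrying SNCA 5'UTR luciferase fusion; 0% = DMSO wells and 100% = positive control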
VIM-2 inhibitor = VIM-2 metallo-beta-lactamase inhibitors, primary screen, biochemical, epi-absorbance readout, Pseudomonas aeruginosa enzyme | purified VIM-2, nitrocefin hydrolysis, epi-absorbance fluorescence | inhibition, % at 5.6 µM | hit rate 0.89% among 290,000;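 active = inhibition above the mean of all tested compounds plus 3 SD, cutoff set per screening run, cut at about 7.5% in these data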;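 also: red hydrolysis product quenches plate fluorescence so inhibitors raise well fluorescence; 0% = enzyme with DMSO and 100% = DMSO without enzyme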
Jurkat NFkB inh = inhibitors of induced NF-kB luciferase reporter, primary screen, TCR NF-kB activation inhibitor project, cell-based, luminescence, uHTS | Jurkat, PMA/ionomycin-induced NF-kB luciferase reporter | inhibition, % at 4 µM | hit rate 0.53% among 330,000 | AID 435003, 2010; in the data active = inhibition above about 50%
697 NFkB inh = inhibitors of PMA/ionomycin-induced NF-kB reporter, 697 cells, primary screen, B-cell NF-kB inhibitor project, cell-based, luminescence, uHTS; 697 B-cell NF-kB luciferase reporter, 16 h; hit rate 0.33% among 330,000; inhibition, % at 4 µM; AID 435022, 2010; in the data active = inhibition above about 35%
IMP-1 inh = IMP-1 metallo-beta-lactamase inhibitors, primary screen, biochemical, epi-absorbance readout, Pseudomonas aeruginosa enzyme. metallo-beta-lactamase IMP-1 (Pseudomonas aeruginosa). purified IMP-1, nitrocefin hydrolysis, epi-absorbance fluorescence. inhibition, % at 5.6 µM. hit rate 0.45% among 290,000;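 active = inhibition above the mean plus 3 SD of all compounds in the same screening run, cut at about 4.5% in these data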;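 also: 0% = IMP-1 with DMSO and 100% = DMSO wells lacking enzyme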
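System: Purified IMP-1 | Read-out basis: Percent enzyme inhibition | Controls: IMP-1 with DMSO as 0%, enzyme-free DMSO as 100% | Replicates: One well per compound | Doses: 5.6 µM nominal single concentration | Detection: Epi-absorbance fluorescence, 480 nm excitation, 530 nm emission | Incubation: 25 °C, 15 min preincubation, 25 min reaction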
Mdm2-MdmX inh = inhibitors of human Mdm2-MdmX association, primary screen, cell-based, luminescence, split luciferase, SaOS-2, uHTS; SaOS-2 split-luciferase Mdm2/MdmX complementation; inhibition, % at 8 µM; Protein Mdm4 (Homo sapiens) + E3 ubiquitin-protein ligase Mdm2 (Homo sapiens), …; hit rate 3% among 330,000;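 active = inhibition of at least 50% at 8 µM in the primary screen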
Target sequence (O15151 whole entry, looked up): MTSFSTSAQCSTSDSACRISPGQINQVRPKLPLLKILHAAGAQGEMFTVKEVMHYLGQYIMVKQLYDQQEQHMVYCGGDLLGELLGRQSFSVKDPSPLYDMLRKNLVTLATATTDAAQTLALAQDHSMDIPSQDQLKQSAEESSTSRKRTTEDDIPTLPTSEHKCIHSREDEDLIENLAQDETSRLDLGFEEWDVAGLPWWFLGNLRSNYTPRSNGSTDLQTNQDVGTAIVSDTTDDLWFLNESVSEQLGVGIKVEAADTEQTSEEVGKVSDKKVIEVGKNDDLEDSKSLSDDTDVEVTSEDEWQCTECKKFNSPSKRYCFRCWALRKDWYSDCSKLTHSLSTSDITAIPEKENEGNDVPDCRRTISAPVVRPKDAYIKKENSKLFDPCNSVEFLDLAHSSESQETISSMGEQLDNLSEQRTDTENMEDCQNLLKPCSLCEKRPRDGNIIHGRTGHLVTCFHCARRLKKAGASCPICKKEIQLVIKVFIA
Target sequence (Q00987 whole entry, looked up): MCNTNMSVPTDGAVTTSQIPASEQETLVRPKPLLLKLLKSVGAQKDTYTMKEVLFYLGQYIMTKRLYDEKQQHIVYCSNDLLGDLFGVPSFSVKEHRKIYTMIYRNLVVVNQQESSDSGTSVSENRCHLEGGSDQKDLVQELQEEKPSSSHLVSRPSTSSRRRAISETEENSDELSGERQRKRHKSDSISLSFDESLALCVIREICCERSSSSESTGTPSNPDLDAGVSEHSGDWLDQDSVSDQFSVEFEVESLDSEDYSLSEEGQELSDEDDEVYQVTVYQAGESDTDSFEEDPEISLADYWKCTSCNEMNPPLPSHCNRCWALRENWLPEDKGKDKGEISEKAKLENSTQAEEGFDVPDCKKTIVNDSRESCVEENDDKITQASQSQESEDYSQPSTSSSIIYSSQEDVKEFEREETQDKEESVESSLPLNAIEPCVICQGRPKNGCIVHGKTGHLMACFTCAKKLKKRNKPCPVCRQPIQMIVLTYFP
Mdm2-MdmX conf = Mdm2-MdmX complex disruptors, retested hits, confirmation, luminescence, single concentration | shares compounds with Mdm2-MdmX inh | inhibition, % at 8 µM | Mdm2-MdmX binding, luminescent assay | hit rate 55% among 10,000; in the data active = inhibition above about 40%
Full FLuc ctr = full-length luciferase signal inhibition, confirmation, counter-screen for Mdm2/MdmX interaction inhibitor project, cell-based, single concentration, SaOS-2 | shares compounds with Mdm2-MdmX inh | SaOS-2 full-length luciferase counterscreen, luminescence | inhibition, % at 8 µM | hit rate 77% among 6,200 | AID 504607, 2011;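 active = mean inhibition at 8 µM reaching about 37%, which flags the compound as non-specific, limit read from the data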;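 also: p53-null SaOS-2 cells with luciferase driven by a doxycycline-inducible promoter; compound on cells about two nights before reading with doxycycline added after day one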
Active calls of the source: *. Most compounds without a hit are left out; they make up all but 4.7% or so of the library.

`Cc1ccc(C(=O)N2CCN(c3ccc(C(F)(F)F)cn3)CC2)o1` gave Jurkat NFkB inh 18, 697 NFkB inh -5 and Mdm2-MdmX inh -5.
CCOc1cc(NC(=O)C2CC2)c(OCC)cc1NC(=O)c1ccccc1OCC was read as aSyn 5UTR inh -38, VIM-2 inhibitor -1, Jurkat NFkB inh -8, 697 NFkB inh -18, IMP-1 inh -4 and Mdm2-MdmX inh 36.
For COc1ccc(C)cc1C(=O)CCC(=O)NCCc1ccc(S(N)(=O)=O)cc1 the results were aSyn 5UTR inh 1, VIM-2 inhibitor -2, Jurkat NFkB inh 0, 697 NFkB inh -10, IMP-1 inh -2 and Mdm2-MdmX inh 21.
For O=C(NC1CCCC1)C(c1ccc(F)cc1)N(Cc1ccc(F)cc1)C(=O)c1ccn[nH]1 (configuration not stated) the results were aSyn 5UTR inh -22, VIM-2 inhibitor -1, Jurkat NFkB inh -3, 697 NFkB inh 8, IMP-1 inh -3 and Mdm2-MdmX inh -12.
For COc1cc(/C=C2\CC/C(=C\c3cc(OC)c(O)c(OC)c3)C2=O)cc(OC)c1O the results were VIM-2 inhibitor -3, Jurkat NFkB inh -1, 697 NFkB inh 9, IMP-1 inh -4, Mdm2-MdmX inh 97*, Mdm2-MdmX conf 62* and Full FLuc ctr 26.
Screening Cc1ccc(OCc2cc(C(=O)N3CCN(C4CCCCC4)CC3)no2)cc1C returned aSyn 5UTR inh -62, VIM-2 inhibitor 0, Jurkat NFkB inh -47, 697 NFkB inh -36, IMP-1 inh -2 and Mdm2-MdmX inh -5.
Screening CCOc1cc(C2c3c(oc4ccccc4c3=O)C(=O)N2c2nccs2)ccc1O (configuration not stated) returned aSyn 5UTR inh 33, VIM-2 inhibitor -2, Jurkat NFkB inh -1, 697 NFkB inh 6, IMP-1 inh -3 and Mdm2-MdmX inh -12.
`CCOC(=O)c1c(NC(=O)CSc2nnnn2-c2ccccc2)sc2c1CC(C)(C)NC2(C)C` gave aSyn 5UTR inh -40, VIM-2 inhibitor 1, Jurkat NFkB inh -17, 697 NFkB inh -60, IMP-1 inh 0, Mdm2-MdmX inh 55* and Mdm2-MdmX conf 20.
`CC(C)c1ccc(N2C(=O)CC(Sc3ncn[nH]3)C2=O)cc1` (configuration not stated) gave aSyn 5UTR inh 9, VIM-2 inhibitor -3, Jurkat NFkB inh 0, 697 NFkB inh 16, IMP-1 inh -3 and Mdm2-MdmX inh 14.
`Cc1cccc(CN2CCC(C(=O)Nc3cccc(-c4cccc(F)c4)c3)CC2)n1` gave aSyn 5UTR inh -15, VIM-2 inhibitor -2, Jurkat NFkB inh 18, 697 NFkB inh -38, IMP-1 inh 0 and Mdm2-MdmX inh 38.
Screening O=C(Nc1cc(C(F)(F)F)cc(C(F)(F)F)c1)Nc1cnn(-c2ccc([N+](=O)[O-])cc2)c1C(F)(F)F returned aSyn 5UTR inh 25, VIM-2 inhibitor -3, Jurkat NFkB inh 13, 697 NFkB inh -33, IMP-1 inh -4, Mdm2-MdmX inh 100*, Mdm2-MdmX conf 93* and Full FLuc ctr 60*.
`Oc1cccc(-c2nc3c4c(ncn3n2)-c2ccccc2CC42CCCC2)c1` gave aSyn 5UTR inh 32, VIM-2 inhibitor 1, Jurkat NFkB inh 0, 697 NFkB inh -10, IMP-1 inh -2, Mdm2-MdmX inh 58* and Mdm2-MdmX conf 7.
Screening CC(C)n1cnc2c(Nc3cccc(F)c3)nc(NCCO)nc21 returned aSyn 5UTR inh 13, Jurkat NFkB inh 1, 697 NFkB inh -3, Mdm2-MdmX inh 62*, Mdm2-MdmX conf 58* and Full FLuc ctr 82*.
`O=C(NCCCn1ccnc1)c1ccc(C(F)(F)F)cc1` gave aSyn 5UTR inh -6, VIM-2 inhibitor -5, Jurkat NFkB inh -5, 697 NFkB inh -11, IMP-1 inh -2 and Mdm2-MdmX inh -8.
`O=C(COC(=O)/C=C/c1ccccc1[N+](=O)[O-])Nc1ccc(S(=O)(=O)N2CCOCC2)cc1` gave Jurkat NFkB inh 3, 697 NFkB inh -2 and Mdm2-MdmX inh 5.
COc1ccc(C(NC(C)=O)c2cc(Cl)c3cccnc3c2O)cc1 (configuration not stated) was read as aSyn 5UTR inh 76*, VIM-2 inhibitor -2, Jurkat NFkB inh 11, 697 NFkB inh -26, IMP-1 inh -4, Mdm2-MdmX inh 76*, Mdm2-MdmX conf 71* and Full FLuc ctr 29.
`Cc1ccc(-c2nc3ncccc3o2)cc1NC(=O)c1ccc([N+](=O)[O-])o1` gave aSyn 5UTR inh inactive, VIM-2 inhibitor -3, Jurkat NFkB inh 25, 697 NFkB inh 3, IMP-1 inh -3 and Mdm2-MdmX inh 44.
For Oc1ccc(CCNc2ncnc3ccc(Cl)cc23)cc1 the results were aSyn 5UTR inh -14, VIM-2 inhibitor 0, Jurkat NFkB inh 38, 697 NFkB inh -21, IMP-1 inh -4, Mdm2-MdmX inh 64*, Mdm2-MdmX conf 73* and Full FLuc ctr 29.
For CCC(=O)Nc1cccc(C(=O)/C=C/c2ccc(F)cc2)c1 the results were aSyn 5UTR inh -53, VIM-2 inhibitor -2, Jurkat NFkB inh -7, 697 NFkB inh -20, IMP-1 inh -3, Mdm2-MdmX inh 89*, Mdm2-MdmX conf 48* and Full FLuc ctr 45*.
`O=C(CCCN1C(=O)/C(=C/c2ccccc2Cl)SC1=S)N1CCCC1` gave aSyn 5UTR inh -28, VIM-2 inhibitor 2, Jurkat NFkB inh -5, 697 NFkB inh 7, IMP-1 inh 0, Mdm2-MdmX inh 76* and Mdm2-MdmX conf 31.
Screening O=c1c(Cl)c(N2CCCCC2)cnn1-c1nc2ccccc2[nH]1 returned aSyn 5UTR inh 93*, VIM-2 inhibitor -3, Jurkat NFkB inh 7, 697 NFkB inh -58, IMP-1 inh -3, Mdm2-MdmX inh 52*, Mdm2-MdmX conf 56* and Full FLuc ctr 63*.
`CCN(CC)CCN(C(=O)/C=C/c1cccs1)c1nc2ccc(C)cc2s1` gave aSyn 5UTR inh -79, VIM-2 inhibitor 0, Jurkat NFkB inh -1, 697 NFkB inh -6, IMP-1 inh -1, Mdm2-MdmX inh 65* and Mdm2-MdmX conf 20.

Bioassay records: PubChem, several laboratories
